Test results from ChEMBL document CHEMBL2384939, “Synthesis of pyrazolo[1,5-a]pyrimidine linked aminobenzothiazole conjugates as potential anticancer agents” (Bioorg Med Chem Lett, 2013).
Calls of active or inactive are those of the source. The calls are words filed in the database; no cut-off is given here.

Key:
A549 [1] = assay: Induction of apoptosis in human A549 cells assessed as DNA fragmentation at 2 uM after 48 hrs by agarose gel electrophoresis; format: functional, cell-based
Method in brief: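 A549 cells (1×10^6) seeded in six-well plates for 24 h, then exposed to 2 µM compound or roscovitine for 48 h and pelleted. Lysate treated with SDS and RNase-A (2 h, 56 °C), then proteinase K (2 h, 37 °C). DNA precipitated with ammonium acetate/cold ethanol, dissolved in TE, and laddering resolved on 2% agarose gel against a 50 bp marker.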

A549 [2] = assay: Induction of apoptosis in human A549 cells assessed as activation of caspase-3 at 1 to 2 uM after 48 hrs by ELISA relative to control; format: functional, cell-based
Method in brief: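 A549 lung cancer cells exposed to 1 and 2 µM compound for 48 h, with roscovitine as positive control. Pellets lysed for 15 min, and supernatant caspase-3 activity read by a commercial colorimetric kit relative to untreated control. Values are mean ± SD of two experiments run in triplicate.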

A549 [3] = assay: Induction of apoptosis in human A549 cells assessed as reduction of Cdk1 expression at 2 uM after 48 hrs by Western blot analysis; format: functional, cell-based
Method in brief: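 5×10^5 A549 cells grown 24 h, then treated with 2 µM compound for 48 h. Lysis in ice-cold RIPA with protease inhibitors, protein by Bradford, 50 µg per lane on 12% SDS-PAGE, PVDF transfer. Probed overnight at 4 °C with mouse monoclonal anti-Cdk1, β-actin as loading control, chemiluminescent detection.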

A549 [4] = assay: Cell cycle arrest at human A549 cells assessed as accumulation at G2/M phase at 1 uM after 48 hrs by propidium iodide-staining-based FACS flow cytometric analysis (reference value: 13.17%); format: functional
A549 [5] = assay: Cell cycle arrest at human A549 cells assessed as accumulation at G2/M phase at 2 uM after 48 hrs by propidium iodide-staining-based FACS flow cytometric analysis (reference value: 13.17%); format: functional
A549 [6] = assay: Cell cycle arrest at human A549 cells assessed as accumulation at S phase at 2 uM after 48 hrs by propidium iodide-staining-based FACS flow cytometric analysis (reference value: 4.48%); format: functional
A549 [7] = assay: Cell cycle arrest at human A549 cells assessed as accumulation at G0/G1 phase at 1 uM after 48 hrs by propidium iodide-staining-based FACS flow cytometric analysis (reference value: 81.33%); format: functional
HeLa = assay: Cytotoxicity against human HeLa cells after 48 hrs by MTT assay; format: functional, cell-based
Method in brief: (§1)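 MTT assay: […] were plated in DMEM with 10% FBS and incubated for 24 h at 37 °C under CO2. Compounds diluted in culture medium were added alongside a vehicle control for 48 h. MTT (10 µl of a 5 mg/ml stock) was added for a further 4 h. The supernatant was then removed, the formazan dissolved in DMSO, and absorbance read at 540 nm. IC50 was derived.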

T47D = assay: Cytotoxicity against human T47D cells after 48 hrs by MTT assay; format: functional
BT-549 = assay: Cytotoxicity against human BT549 cells after 48 hrs by MTT assay; format: functional; details: BT-549, 48 h
Hs-578T = assay: Cytotoxicity against human Hs578T cells after 48 hrs by MTT assay; format: functional
MDA-MB-231 = assay: Cytotoxicity against human MDA-MB-231 cells after 48 hrs by MTT assay; format: functional; details: MDA-MB-231, 48 h
MCF7 = assay: Cytotoxicity against human MCF7 cells after 48 hrs by MTT assay; format: functional, cell-based; details: MCF7, 48 h; method in brief: as §1
DU-145 = assay: Cytotoxicity against human DU145 cells after 48 hrs by MTT assay; format: functional, cell-based; details: DU-145, 48 h; method in brief: as §1
TK-10 = assay: Cytotoxicity against human TK10 cells after 48 hrs by MTT assay; format: functional; details: TK-10, 48 h
SN12C = assay: Cytotoxicity against human SN12C cells after 48 hrs by MTT assay; format: functional
ACHN = assay: Cytotoxicity against human ACHN cells after 48 hrs by MTT assay; format: functional, cell-based; method in brief: as §1
786-0 = assay: Cytotoxicity against human 786-0 cells after 48 hrs by MTT assay; format: functional; details: 786-0, 48 h
SK-OV-3 = assay: Cytotoxicity against human SKOV3 cells after 48 hrs by MTT assay; format: functional; details: SK-OV-3, 48 h
OVCAR-8 = assay: Cytotoxicity against human OVCAR8 cells after 48 hrs by MTT assay; format: functional; details: OVCAR-8, 48 h
IGROV-1 = assay: Cytotoxicity against human IGROV1 cells after 48 hrs by MTT assay; format: functional; details: IGROV-1, 48 h
SK-MEL-2 = assay: Cytotoxicity against human SK-MEL-2 cells after 48 hrs by MTT assay; format: functional; details: SK-MEL-2, 48 h
A549 [8] = assay: Cell cycle arrest at human A549 cells assessed as accumulation at sub G1 phase at 1 uM after 48 hrs by propidium iodide-staining-based FACS flow cytometric analysis (reference value: 1.02%); format: functional
Malme-3M = assay: Cytotoxicity against human MALME-3M cells after 48 hrs by MTT assay; format: functional
M14 = assay: Cytotoxicity against human M14 cells after 48 hrs by MTT assay; format: functional; details: M14, 48 h
U-251 = assay: Cytotoxicity against human U251 cells after 48 hrs by MTT assay; format: functional; details: U-251, 48 h
SNB-19 = assay: Cytotoxicity against human SNB19 cells after 48 hrs by MTT assay; format: functional; details: SNB-19, 48 h
SF-539 = assay: Cytotoxicity against human SF539 cells after 48 hrs by MTT assay; format: functional; details: SF-539, 48 h
SF-268 = assay: Cytotoxicity against human SF268 cells after 48 hrs by MTT assay; format: functional; details: SF-268, 48 h
HCT-116 = assay: Cytotoxicity against human HCT116 cells after 48 hrs by MTT assay; format: functional; details: HCT-116, 48 h
NCI-H460 = assay: Cytotoxicity against human NCI-H460 cells after 48 hrs by MTT assay; format: functional; details: NCI-H460, 48 h
NCI-H322M = assay: Cytotoxicity against human NCI-H322M cells after 48 hrs by MTT assay; format: functional
HOP-92 = assay: Cytotoxicity against human HOP92 cells after 48 hrs by MTT assay; format: functional; details: HOP-92, 48 h
NCI-H226 = assay: Cytotoxicity against human NCI-H226 cells after 48 hrs by MTT assay; format: functional; details: NCI-H226, 48 h
[9] = Cytotoxicity against human EKVX cells after 48 hrs by MTT assay; format: functional
A549 [10] = assay: Cytotoxicity against human A549 cells after 48 hrs by MTT assay; format: functional, cell-based; details: A549, 48 h; method in brief: as §1
A549 [11] = assay: Cell cycle arrest at human A549 cells assessed as accumulation at G0/G1 phase at 2 uM after 48 hrs by propidium iodide-staining-based FACS flow cytometric analysis (reference value: 81.33%); format: functional
SR = assay: Cytotoxicity against human SR cells after 48 hrs by MTT assay; format: functional
K562 = assay: Cytotoxicity against human K562 cells after 48 hrs by MTT assay; format: functional; details: K562, 48 h
CCRF-CEM = assay: Cytotoxicity against human CCRF-CEM cells after 48 hrs by MTT assay; format: functional

COc1cc(-c2cc(C(=O)Nc3nc4ccccc4s3)nc3cc(-c4ccccc4)nn23)cc(OC)c1OC
Activity (A549 [1]): Active | Activity (A549 [2]): Active | Activity (A549 [3]): Active | Activity (A549 [4]): 40.05% | Activity (A549 [5]): 52.45% | Activity (A549 [6]): 6.32% | Activity (A549 [7]): 42.29% | IC50 (HeLa): 7.07 µM | GI50 (T47D): 21.4 µM | GI50 (BT-549): 6.3 µM | GI50 (Hs-578T): 4.7 µM | GI50 (MDA-MB-231): 5.6 µM | GI50 (MCF7): 22.4 µM | IC50 (MCF7): 2.88 µM | GI50 (DU-145): 65 µM | IC50 (DU-145): 3.16 µM | GI50 (TK-10): 11.9 µM | GI50 (SN12C): 85 µM | GI50 (ACHN): 45.7 µM | IC50 (ACHN): 4.36 µM | GI50 (786-0): 2.5 µM | GI50 (SK-OV-3): 12.5 µM | GI50 (OVCAR-8): 5.3 µM | GI50 (IGROV-1): 56 µM | GI50 (SK-MEL-2): 11.2 µM | Activity (A549 [8]): 11.77% | GI50 (Malme-3M): 12 µM | GI50 (M14): 2.3 µM | GI50 (U-251): 5.1 µM | GI50 (SNB-19): 16.7 µM | GI50 (SF-539): 1.3 µM | GI50 (SF-268): 4.5 µM | GI50 (HCT-116): 4.5 µM | GI50 (NCI-H460): 29 µM | GI50 (NCI-H322M): 67.5 µM | GI50 (HOP-92): 0.7 µM | GI50 (NCI-H226): 27 µM | GI50 [9]: 42 µM | IC50 (A549 [10]): 2.01 µM | Activity (A549 [11]): 32.18% | GI50 (SR): 19.7 µM | GI50 (K562): 25 µM | GI50 (CCRF-CEM): 54 µM
